Measurements reported in ChEMBL document CHEMBL4229376, “Optimization of the pharmacokinetic properties of potent anti-trypanosomal triazine derivatives” (Eur J Med Chem, 2018).

Tests used:
[1] = test system: Trypanosoma brucei brucei; assay: Antitrypanosomal activity against suramin-sensitive Trypanosoma brucei brucei Squib 427 after 72 hrs by resazurin dye-based fluorimetric analysis; format: functional, organism-based; conditions: Squib 427, 72 h
Peritoneal macrophage = assay: Cytotoxicity against mouse primary peritoneal macrophages after 72 hrs by resazurin dye-based fluorimetric analysis; format: cell-based
[2] = Cytotoxicity against human MRC5 SV2 cells after 72 hrs by resazurin dye-based fluorimetric analysis; format: cell-based; conditions: MRC-5 SV2, 72 h
Leishmania infantum = assay: Antileishmanial activity against Leishmania infantum MHOM/MA (BE)/67 amastigotes infected in primary peritoneal mouse macrophages after 120 hrs by giemsa staining-based microscopic analysis; format: functional, organism-based; conditions: MHOM/MA (BE)/67, 120 h
Plasmodium falciparum = assay: Antiplasmodial activity against chloroquine-resistant Plasmodium falciparum K1 infected in human erythrocytes after 72 hrs by Malstat reagent-based spectrophotometric analysis; format: functional, organism-based; conditions: K1, 72 h
Trypanosoma cruzi = assay: Antitrypanosomal activity against nifurtimox-sensitive Trypanosoma cruzi Tulahuen CL2 infected in human MRC5 SV2 cells assessed as reduction in parasite burden after 168 hrs by CPRG and Nonidet based spectrophotometric analysis; format: functional, organism-based; conditions: Tulahuen CL2, MRC-5 SV2, 168 h
[3] = Drug metabolism in mouse liver microsomes assessed as CYP450 mediated compound […] by measuring parent compound remaining at 5 uM after 30 mins in presence of NADPH by UPLC/MS/ESI analysis; format: ADME; conditions: read-out: Stability
[4] = Drug metabolism in mouse liver microsomes assessed as UGT mediated compound […] by measuring parent compound remaining at 5 uM after 30 mins in presence of UDPGA by UPLC/MS/ESI analysis; format: ADME; conditions: 0.5 h
Procedure, shortened: (§1)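 Metabolic stability was run with mouse liver microsomal fraction (S9) and read as percent parent compound remaining over incubation time. Diclofenac served as the reference compound.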

[5] = Drug metabolism in human liver microsomes assessed as CYP450 mediated compound […] by measuring parent compound remaining at 5 uM after 15 mins in presence of NADPH by UPLC/MS/ESI analysis; format: ADME; conditions: read-out: Stability
[6] = Drug metabolism in human liver microsomes assessed as UGT mediated compound […] by measuring parent compound remaining at 5 uM after 15 mins in presence of UDPGA by UPLC/MS/ESI analysis; format: ADME; conditions: read-out: Stability
[7] = Drug metabolism in human liver microsomes assessed as CYP450 mediated compound […] by measuring parent compound remaining at 5 uM after 30 mins in presence of NADPH by UPLC/MS/ESI analysis; format: ADME; conditions: read-out: Stability
[8] = Drug metabolism in human liver microsomes assessed as UGT mediated compound […] by measuring parent compound remaining at 5 uM after 60 mins in presence of UDPGA by UPLC/MS/ESI analysis; format: ADME; conditions: read-out: Stability
[9] = Drug metabolism in human plasma assessed as parent compound remaining after 60 mins by UPLC/MS/ESI analysis; format: ADME, cell-free; conditions: read-out: Stability
[10] = Drug metabolism in human liver microsomes assessed as UGT mediated compound […] by measuring parent compound remaining at 5 uM after 30 mins in presence of UDPGA by UPLC/MS/ESI analysis; format: ADME; conditions: read-out: Stability
[11] = Drug metabolism in mouse liver microsomes assessed as CYP450 mediated compound […] by measuring parent compound remaining at 5 uM after 15 mins in presence of NADPH by UPLC/MS/ESI analysis; format: ADME; conditions: read-out: Stability
[12] = Drug metabolism in mouse liver microsomes assessed as UGT mediated compound […] by measuring parent compound remaining at 5 uM after 60 mins in presence of UDPGA by UPLC/MS/ESI analysis; format: ADME; conditions: 1 h; procedure, shortened: as §1
[13] = Drug metabolism in mouse liver microsomes assessed as CYP450 mediated compound […] by measuring parent compound remaining at 5 uM after 60 mins in presence of NADPH by UPLC/MS/ESI analysis; format: ADME; conditions: read-out: Stability
[14] = Drug metabolism in human plasma assessed as parent compound remaining after 1440 mins by UPLC/MS/ESI analysis; format: ADME, cell-free; conditions: read-out: Stability
Procedure, shortened: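 Compound incubated in human plasma for 24 h at 37 °C, and the fraction of parent compound remaining was determined.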

[15] = Drug metabolism in human liver microsomes assessed as CYP450 mediated compound […] by measuring parent compound remaining at 5 uM after 60 mins in presence of NADPH by UPLC/MS/ESI analysis; format: ADME; conditions: read-out: Stability
[16] = Drug metabolism in mouse liver microsomes assessed as UGT mediated compound […] by measuring parent compound remaining at 5 uM after 15 mins in presence of UDPGA by UPLC/MS/ESI analysis; format: ADME; conditions: 0.25 h; procedure, shortened: as §1
[17] = Drug metabolism in human plasma assessed as parent compound remaining after 15 mins by UPLC/MS/ESI analysis; format: ADME, cell-free
[18] = Drug metabolism in human plasma assessed as parent compound remaining after 30 mins by UPLC/MS/ESI analysis; format: ADME, cell-free

Structure (SMILES)	IC50 [1] [µM]	IC50 (Peritoneal macrophage) [µM]	IC50 [2] [µM]	IC50 (Leishmania infantum) [µM]	IC50 (Plasmodium falciparum) [µM]	IC50 (Trypanosoma cruzi) [µM]	also measured
Cc1cc(C)c(Oc2nc(N)nc(Nc3ccc(Cl)cc3)n2)c(C)c1	1.5	8	6.4	8.1	26.6	3.1	
Cc1ccc(Oc2nc(N)nc(Nc3ccc(F)cc3)n2)c(Cl)c1	0.5	32	> 64	27.3	51.7	7.8	remaining at 0.5 h, 5 µM [3]: 6%; Stability [4]: 109%; remaining at 0.25 h, 5 µM [5]: 90%; remaining at 0.25 h, 5 µM [6]: 88%; remaining at 0.5 h, 5 µM [7]: 87%; remaining at 1 h, 5 µM [8]: 79%; remaining at 1 h [9]: 117%; remaining at 0.5 h, 5 µM [10]: 88%; remaining at 0.25 h, 5 µM [11]: 25%; Stability [12]: 113%; remaining at 1 h, 5 µM [13]: 1.4%; remaining at 24 h [14]: 100%; remaining at 1 h, 5 µM [15]: 67%; Stability [16]: 108%; Stability ([17]; 0.25 h): 121%; Stability ([18]; 0.5 h): 124%
Cc1ccc(Nc2nc(N)nc(Nc3ccc(C#N)cc3)n2)cc1	> 64	> 64	> 64	> 64	> 64	> 64	
CNc1nc(Nc2ccc(F)cc2)nc(Oc2c(C)cc(C)cc2C)n1	10.9	32	> 64	24	20.2	7.8	
Cc1cc(C)c(Oc2ncnc(Nc3ccc(F)cc3)n2)c(C)c1	31.1	> 64	8	10.8	29.6	7.9	
Cc1ccc(Nc2nc(N)nc(Nc3ccc(C#N)cc3)n2)c(Cl)c1	7.7	> 64	> 64	50.8	29.8	> 64	
Cc1cc(C)c(Oc2nc(N)nc(Nc3cc(F)cc(F)c3)n2)c(C)c1	1.3	8	4.4	8.1	17.4	2.3	
CC1CS(=O)(=O)CCN1/N=C/c1ccc([N+](=O)[O-])o1 (configuration not stated) [NIFURTIMOX]						0.9	
Cc1cc(F)cc(C)c1Nc1nc(N)nc(Nc2ccc(C#N)cc2)n1	7.9	32	23.7	9.5	8.3	7.9	
Cc1ccc(Oc2nc(N)nc(Nc3ccc(F)cc3)n2)cc1	0.4	32	> 64	32.5	> 64	> 64	remaining at 0.5 h, 5 µM [3]: 28%; Stability [4]: 104%; remaining at 0.25 h, 5 µM [5]: 107%; remaining at 0.25 h, 5 µM [6]: 96%; remaining at 0.5 h, 5 µM [7]: 99%; remaining at 1 h, 5 µM [8]: 94%; remaining at 1 h [9]: 101%; remaining at 0.5 h, 5 µM [10]: 105%; remaining at 0.25 h, 5 µM [11]: 57%; Stability [12]: 110%; remaining at 1 h, 5 µM [13]: 10.5%; remaining at 24 h [14]: 95%; remaining at 1 h, 5 µM [15]: 113%; Stability [16]: 91%; remaining at 0.25 h ([17]; read-out: Stability): 104%; remaining at 0.5 h ([18]; read-out: Stability): 94%
Cc1cc(C)c(Oc2nc(N)nc(Nc3ccc(C(F)(F)F)cc3)n2)c(C)c1	6.9	8	6.5	8.1	8.8	2.4	
O=C(O)Cc1ccccc1Nc1c(Cl)cccc1Cl [DICLOFENAC]							Stability [4]: 28%; Stability [12]: 30%; Stability [16]: 38%
Cc1cc(C)c(Oc2nc(N)nc(Nc3c(F)cccc3F)n2)c(C)c1	> 64	32	> 64	32.5	> 64	> 64	
